Compound activity: PubChem, several laboratories
HKDC1 inh: HKDC1 hexokinase inhibitors, primary screen, biochemical, fluorescence, uHTS; Q2TB90; inhibition, % at 20 µM; actives 0.16% (n = 340,000); recombinant HKDC1, G6PDH/diaphorase resazurin coupled fluorescence;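 active = inhibition above about 35% when tested at 20 µM, limit read from the data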;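 also: plate controls were DMSO wells with enzyme for no effect and DMSO wells lacking enzyme for full effect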
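test system = in-house recombinant HK5 (HKDC1) enzyme | amount = HKDC1 at 5 µg/mL | control set = DMSO-enzyme wells negative, buffer-substituted wells positive | compound = one dose of 20 µM, 1% DMSO | schedule = reaction time 90 min, room temperature, protected from light | technique = resorufin fluorescence at 613 nm | reagent = glucose with 1 mM ATP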
SUMO HTRF inh: inhibitors of in vitro SUMOylation cascade, primary screen, biochemical, HTRF, uHTS. SUMO-conjugating enzyme UBC9 (Homo sapiens), P63279. inhibition, % at 35 µM. actives 0.36% (n = 290,000). HTRF SUMOylation assay, SAE1/SAE2 + UBC9. AID 2006, 2009; in the data active = inhibition above about 50%, passing the limit was not always enough
Target sequence (P63279 whole entry, looked up): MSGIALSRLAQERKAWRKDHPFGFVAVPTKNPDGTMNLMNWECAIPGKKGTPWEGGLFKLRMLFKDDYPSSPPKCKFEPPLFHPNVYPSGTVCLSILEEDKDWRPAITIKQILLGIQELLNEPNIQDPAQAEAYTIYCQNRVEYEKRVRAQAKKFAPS
G6PDH counter: L. mesenteroides G6PDH inhibitors, counter-screen for G6PDH-coupled screening assays, biochemical, Leuconostoc mesenteroides enzyme. inhibition, % at 5 µM. glucose-6-phosphate dehydrogenase [Leuconostoc mesenteroides]. actives 0.12% (n = 200,000). Purified L. mesenteroides G6PDH, diaphorase/resazurin coupled fluorescence, 45 min; in the data active = inhibition above about 50%
Diaphorase inh: diaphorase inhibitors and chemical oxidizers, primary screen, counter-screen for diaphorase-coupled primary assays, biochemical, uHTS, resorufin fluorescence; diaphorase resazurin-to-resorufin fluorescence, NADH, 16 min; bacterial (C. kluyveri) enzyme, not human; inhibition, % at 20 µM; actives 0.69% (n = 190,000); AID 1217, 2008;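 active = primary screen inhibition at 20 µM above a set limit, cut at about 50% in these data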;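 also: plate controls were DMSO with full reaction for no effect and wells lacking NADH for full effect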
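Benchmarks: positive control wells lacking NADH, neutral wells with DMSO only. System: bacterial diaphorase enzyme (C. kluyveri). Input: 0.14 U/mL diaphorase, enzyme working solution. Detection: resorufin fluorescence, excitation 544 nm, emission 590 nm. Times: 16-min room-temperature incubation before reading.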
p97 ATPase inh: inhibitors of human p97 ATPase, primary screen, biochemical. inhibition, % at 8 µM. recombinant p97 ATPase, Kinase-Glo ATP luminescence, 3 h. actives 0.42% (n = 220,000). Transitional endoplasmic reticulum ATPase (Homo sapiens), P55072; in the data active = inhibition above about 15%;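 also: 0% = DMSO vehicle and 100% = wells lacking enzyme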
* marks the source's active call; other numbers are inactive results. A selection: hits, their analogues and other compounds. The true share with any hit is near 0.95%.

`COc1ccc(/C=N/NC(=O)c2nn(-c3ccccc3)c(=O)c3c(N)scc23)cc1` gave HKDC1 inh 22.9, SUMO HTRF inh 2.2, G6PDH counter 30.1, Diaphorase inh 57.1* and p97 ATPase inh 0.0.
`CCOC(=O)c1sc2nc3c(SCC(=O)O)cc(C(=O)c4ccccc4O)cn3c(=O)c2c1C` gave HKDC1 inh 6.5, SUMO HTRF inh 75.9*, G6PDH counter 5.1, Diaphorase inh 45.4 and p97 ATPase inh -3.1.
Screening NNC(=O)c1cc(O)c(O)c(O)c1 returned HKDC1 inh 13.8, SUMO HTRF inh 31.4, G6PDH counter 9.2, Diaphorase inh 64.9* and p97 ATPase inh -4.5.
Screening CCc1ccc(N2CC(C(=O)N/N=C/c3cc([N+](=O)[O-])ccc3O)CC2=O)cc1 (centres undefined) returned HKDC1 inh -7.8, SUMO HTRF inh -9.3, G6PDH counter -11.8, Diaphorase inh 50.6* and p97 ATPase inh 5.8.
`O=C(OCc1nc2ccsc2c(=O)[nH]1)c1ccccc1` gave HKDC1 inh 0.7.
For COC/C=C/C1=CC2=CC(=O)C(C)(OC(=O)c3cnc4ccccc4n3)C(=O)C2=CN1c1ccc(CO)cc1 (centres undefined) the results were SUMO HTRF inh 58.5*.
Cc1onc(-c2ccccc2Cl)c1C(=O)N1CCCCC1C (centres undefined) was read as HKDC1 inh -6.5 and SUMO HTRF inh -11.0.
`N#CCCCCn1ccc(NC(=O)c2ccc(Cl)cc2O)n1` gave HKDC1 inh 0.6.
COc1ccc(S(N)(=O)=O)cc1C(=O)NNC(=O)CN(C)S(=O)(=O)c1ccc(Cl)cc1 was read as HKDC1 inh -3.9.
Screening CN(C)c1ccc(C(=O)OCc2ccccc2)cc1 returned HKDC1 inh 3.5, SUMO HTRF inh 23.0, G6PDH counter 6.2, Diaphorase inh 15.3 and p97 ATPase inh -8.1.
`Cc1ccccc1C(=O)NC(=S)Nc1ccccc1C(=O)O` gave HKDC1 inh -3.0, SUMO HTRF inh 0.0, G6PDH counter 7.4, Diaphorase inh 21.7 and p97 ATPase inh 3.3.
For CC(C)CNC(=O)COC(=O)c1c2c(nc3ccccc13)/C(=C\c1cccs1)CC2 the results were HKDC1 inh -6.6.
`O=C(Nc1ccccc1N1CCCC1)c1cccc(-c2cc3ccccc3oc2=O)c1` gave HKDC1 inh -0.4, SUMO HTRF inh 11.2, G6PDH counter 10.4, Diaphorase inh 16.9 and p97 ATPase inh -2.2.
Screening CN(Cc1cccc(Cl)c1)C(=O)C1CCC(=O)N(C2CC2)C1 (centres undefined) returned HKDC1 inh 1.5 and SUMO HTRF inh 10.0.
For CC(Sc1nc2cc(Cl)ccc2s1)C(=O)Nc1cccc(S(=O)(=O)N2CCOCC2)c1 (centres undefined) the results were HKDC1 inh 6.2, SUMO HTRF inh -4.9, G6PDH counter 7.9, Diaphorase inh 66.3* and p97 ATPase inh 8.0.
For C=CCc1cccc2cc(C(=O)O)c(=O)oc12 the results were HKDC1 inh 4.6, SUMO HTRF inh 6.8, G6PDH counter 3.2, Diaphorase inh 6.6 and p97 ATPase inh 4.2.
`C#CCOCCOCCOCCNc1nc(N2CCOCC2)nc(N2CCN(C(=O)[C@H](Cc3ccc(O)cc3)n3cc([C@@H](N)C(C)CC)nn3)CC2)n1` (some centres undefined) gave HKDC1 inh -0.4, SUMO HTRF inh 6.9, G6PDH counter 8.9, Diaphorase inh 78.7* and p97 ATPase inh 0.9.
`CCOC(=O)C1=C(C)Nc2ccccc2N/C1=N\S(=O)(=O)c1ccccc1` gave HKDC1 inh -0.1.
Nc1ccc(N)c(C(=O)O)c1 was read as HKDC1 inh 36.0*.
O=C(Nc1ccc(Cl)cc1)C1CC2CCCC(C1)C2=O (centres undefined) was read as HKDC1 inh -1.4, SUMO HTRF inh -3.6, G6PDH counter 6.2, Diaphorase inh 14.1 and p97 ATPase inh -4.0.
For CCn1cc(C(=O)N2CCCC(CO)(Cc3ccccc3C)C2)cn1 (centres undefined) the results were HKDC1 inh -2.4 and SUMO HTRF inh -12.0.
`O=C(Nc1ccccc1C(=O)O)C1=NN=CC1` gave HKDC1 inh 1.9 and SUMO HTRF inh 13.6.
For COc1cc(/C=C2\CC/C(=C\c3cc(OC)c(O)c(OC)c3)C2=O)cc(OC)c1O the results were HKDC1 inh 28.7, SUMO HTRF inh 30.1, G6PDH counter 56.3*, Diaphorase inh 70.7* and p97 ATPase inh 19.4*.
`O=C(O)c1cc(-c2ccco2)nc2ccc(Br)cc12` gave HKDC1 inh 30.0, SUMO HTRF inh 1.0, G6PDH counter -4.3, Diaphorase inh 65.0* and p97 ATPase inh 3.0.
CCOC(=O)c1cccc(C2=CC(=O)C[C@H](c3ccc(OC)cc3)C2)c1 was read as HKDC1 inh -0.1.
For N#CC1=C2SCN(c3ccccc3)CN2C(=O)CC1c1ccccc1Cl (centres undefined) the results were HKDC1 inh 6.2, SUMO HTRF inh -8.1, G6PDH counter 5.2, Diaphorase inh 34.0 and p97 ATPase inh -9.2.
For C=CCc1cccc2cc(C(=O)Nc3ccccc3C(=O)O)c(=O)oc12 the results were HKDC1 inh 10.9, SUMO HTRF inh 4.9, G6PDH counter 4.0, Diaphorase inh 92.7* and p97 ATPase inh 22.2*.
`O=C(CCCN1C(=O)/C(=C\c2ccco2)SC1=S)Nc1ccc(O)cc1C(=O)O` gave HKDC1 inh 14.5.
`C(=N\Nc1ncnc2sc3c(c12)CCC3)/c1ccncc1` gave HKDC1 inh -4.9, SUMO HTRF inh 29.8, G6PDH counter 2.7, Diaphorase inh -19.5 and p97 ATPase inh -5.0.
Screening O=C(c1ccco1)N1CCN(Cc2cc(=O)c(OCc3ccc(F)cc3)co2)CC1 returned HKDC1 inh -0.3.
For O=C(N/N=C/c1c(O)n(-c2ccc(Cl)cn2)c(=O)c2ccccc12)c1ccncc1 the results were HKDC1 inh -9.8, SUMO HTRF inh 15.6, G6PDH counter -0.6, Diaphorase inh 59.0* and p97 ATPase inh -11.0.
O=C(Cc1cnn(-c2ccccc2)c1)c1ccc(O)c(O)c1O was read as HKDC1 inh 1.2, SUMO HTRF inh 38.3, G6PDH counter 17.7, Diaphorase inh 68.7* and p97 ATPase inh 12.1.
O=C(CN1C(=O)/C(=C2/SC(=S)N(CCS(=O)(=O)O)C2=O)c2ccccc21)Nc1cccc(C(F)(F)F)c1 was read as HKDC1 inh 36.2*.
Screening COc1cc(/C=C2/C(=O)NN(c3ccc(Cl)cc3)C2=O)cc(OC)c1O returned HKDC1 inh 14.1 and SUMO HTRF inh -16.4.
O=C(NC1(Cc2ccccc2)CCN(Cc2ccc(-c3ccccc3)cc2)C1=O)c1ccccc1 (centres undefined) was read as HKDC1 inh -2.0.
